Consider eleven compounds from ChEMBL document CHEMBL4130468, “Furostane Series Asterosaponins and Other Unusual Steroid Oligoglycosides from the Tropical Starfish Pentaceraster regulus” (J Nat Prod, 2017).

Test [1] deals with RAW264.7. Put plainly: Induction of ROS generation in mouse RAW264.7 cells at 5 uM after 24 hrs by H2DCFDA probe based fluorescence assay. The format is functional, cell-based. An outline of the steps:
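Adhered RAW 264.7 macrophages (2 h, 37 °C, 5% CO2) exposed to compounds at 5 μM without LPS for 24 h, compared with untreated cells. 2,7-Dichlorodihydrofluorescein diacetate added (final 10 μM) for an additional 10 min at 37 °C. Dichlorofluorescein fluorescence measured at λex/λem 485/518 nm. At least triplicate.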

Test [2] deals with RAW264.7. Briefly: Cytotoxicity against mouse RAW264.7 cells assessed as reduction in cell viability after 24 hrs by MTS assay. The format is functional, cell-based. Conditions: RAW264.7, 24 h. An outline of the steps:
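RAW 264.7 murine macrophages (DMEM, 10% FBS, 37 °C, 5% CO2) seeded 6 × 10^3 cells/well and cultured 2 h. Medium then replaced with compound-containing medium (1.25−10.0 μM range), 24 h exposure. MTS reagent added, formazan read 2 h later at 492 nm with 690 nm background. IC50 reported; at least triplicate, mean ± SD.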

Test [3] has as its system RAW264.7. Briefly: Immunomodulatory activity in mouse RAW264.7 cells assessed as inhibition of LPS-induced ROS level at 5 uM after 24 hrs by H2DCFDA probe based fluorescence assay relative to control. The conditions noted are these: RAW264.7, 24 h. The format is functional. The essentials: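 RAW 264.7 macrophages allowed to adhere 2 h at 37 °C, 5% CO2, then given compounds (5 μM) co-incubated with E. coli serotype 055:B5 LPS (1.0 μg/mL) for 24 h. DCFH-DA then added (final 10 μM) for 10 min at 37 °C. Fluorescence read at 485/518 nm; % reduction of LPS-induced ROS. At least triplicate, mean ± SD.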

Molecules are shown by their SMILES. pIC50: −log10 of the molar value. Active and inactive are the calls of the source. The calls are words filed in the database; no cut-off is given here.

On to `C[C@H]1O[C@@H](O[C@H]2[C@H](O[C@@H]3CO[C@@H](O[C@@H]4[C@@H](O)[C@H](O[C@H]5C[C@@H]6C(=CC[C@@]7(C)[C@H]6CC[C@@H]7[C@@](C)(O)C(=O)/C=C/C(C)(C)O)[C@@]6(C)CC[C@H](OS(=O)(=O)O)C[C@H]56)O[C@H](C)[C@H]4O)[C@H](O[C@@H]4O[C@H](C)[C@@H](O)[C@H](O)[C@H]4O)[C@H]3O)O[C@H](C)[C@@H](O)[C@@H]2O)[C@H](O)[C@@H](O)[C@H]1O`, for which the outcome in test [1] was inactive. Also, in test [2], the negative logarithm of the IC50 (pIC50) is 5.00 to 5.90.

`CC(=O)[C@H]1CC[C@H]2[C@@H]3C[C@H](O[C@@H]4O[C@H](C)[C@@H](O)[C@H](O[C@@H]5OC[C@@H](O[C@@H]6O[C@H](C)[C@@H](O)[C@H](O)[C@H]6O[C@@H]6O[C@H](C)[C@H](O)[C@H](O)[C@H]6O)[C@H](O)[C@H]5O[C@@H]5O[C@H](C)[C@@H](O)[C@H](O)[C@H]5O)[C@H]4O)[C@H]4C[C@@H](OS(=O)(=O)O)CC[C@]4(C)C3=CC[C@]12C`: the outcome in test [1] was inactive. The negative logarithm of the IC50 (pIC50) in test [2] is 5.00 to 5.90.

With `CC(C)CC(=O)C[C@](C)(O)[C@H]1CC[C@H]2[C@@H]3C[C@H](O[C@@H]4O[C@H](C)[C@@H](O)[C@H](O[C@@H]5OC[C@@H](O[C@@H]6O[C@H](CO)[C@H](O)[C@H](O)[C@H]6O[C@@H]6O[C@H](C)[C@H](O)[C@H](O)[C@H]6O)[C@H](O)[C@H]5O[C@@H]5O[C@H](C)[C@@H](O)[C@H](O)[C@H]5O)[C@H]4O)[C@H]4C[C@@H](OS(=O)(=O)O)CC[C@]4(C)C3=CC[C@@]21C`, in test [1], the result was inactive. For the same compound, the pIC50 in test [2] is 5.15.

For the compound `CC(C)CC(=O)C[C@](C)(O)[C@H]1CC[C@H]2[C@@H]3C[C@H](O[C@@H]4O[C@H](C)[C@@H](O)[C@H](O[C@@H]5OC[C@@H](O[C@@H]6O[C@H](CO)[C@@H](O)[C@H](O)[C@H]6O[C@@H]6O[C@H](C)[C@H](O)[C@H](O)[C@H]6O)[C@H](O)[C@H]5O[C@@H]5O[C@H](C)[C@@H](O)[C@H](O)[C@H]5O)[C@H]4O)[C@H]4C[C@@H](OS(=O)(=O)O)CC[C@]4(C)C3=CC[C@@]21C`, in test [1], the result was inactive.

Regarding `CC(C)C(C)[C@H](O)[C@@H]1O[C@H]2C[C@H]3[C@@H]4C[C@H](O[C@@H]5O[C@H](C)[C@@H](O)[C@H](O[C@@H]6O[C@H](C)[C@@H](O[C@@H]7O[C@H](CO)[C@@H](O)[C@H](O)[C@H]7O[C@@H]7O[C@H](C)[C@H](O)[C@H](O)[C@H]7O)[C@H](O)[C@H]6O[C@@H]6O[C@H](C)[C@@H](O)[C@H](O)[C@H]6O)[C@H]5O)[C@H]5C[C@@H](OS(=O)(=O)O)CC[C@]5(C)C4=CC[C@]3(C)[C@H]2[C@@]1(C)O` (stereo partly specified), the outcome in test [1] was inactive. In addition, the negative-log IC50 (pIC50) in test [2] was 5.00 to 5.90.

In the case of `CC(C)CC[C@H](O)[C@](C)(O)[C@H]1CC[C@H]2[C@@H]3C[C@H](O[C@@H]4O[C@H](C)[C@@H](O)[C@H](O[C@@H]5OC[C@@H](O[C@@H]6O[C@H](C)[C@@H](O)[C@H](O)[C@H]6O[C@@H]6O[C@H](C)[C@H](O)[C@H](O)[C@H]6O)[C@H](O)[C@H]5O[C@@H]5O[C@H](C)[C@@H](O)[C@H](O)[C@H]5O)[C@H]4O)[C@H]4C[C@@H](OS(=O)(=O)O)CC[C@]4(C)C3=CC[C@]12C`, the outcome in test [1] was inactive. For the same compound, the inhibition at 5 µM in test [3] was 28%. For the same compound, in test [2], the negative-log IC50 (pIC50) was 5.00 to 5.90.

With `CCC(C)[C@H](O)[C@@H]1O[C@H]2C[C@H]3[C@@H]4C[C@H](O[C@@H]5O[C@H](C)[C@@H](O)[C@H](O[C@@H]6O[C@H](C)[C@@H](O[C@@H]7O[C@H](CO)[C@@H](O)[C@H](O)[C@H]7O[C@@H]7O[C@H](C)[C@H](O)[C@H](O)[C@H]7O)[C@H](O)[C@H]6O[C@@H]6O[C@H](C)[C@@H](O)[C@H](O)[C@H]6O)[C@H]5O)[C@H]5C[C@@H](OS(=O)(=O)O)CC[C@]5(C)C4=CC[C@]3(C)[C@H]2[C@@]1(C)O` (stereo partly specified), the outcome in test [1] was inactive. Besides, the inhibition at 5 µM in test [3] turned out to be 40%.

With `CC(C)CCC(=O)[C@](C)(O)[C@H]1CC[C@H]2[C@@H]3C[C@H](O[C@@H]4O[C@H](C)[C@@H](O)[C@H](O[C@@H]5OC[C@@H](O[C@@H]6O[C@H](C)[C@@H](O)[C@H](O)[C@H]6O[C@@H]6O[C@H](C)[C@H](O)[C@H](O)[C@H]6O)[C@H](O)[C@H]5O[C@@H]5O[C@H](C)[C@@H](O)[C@H](O)[C@H]5O)[C@H]4O)[C@H]4C[C@@H](OS(=O)(=O)O)CC[C@]4(C)C3=CC[C@@]21C`, the outcome in test [1] was inactive. In test [3], the inhibition at 5 µM worked out at 55%.

Turning to `CC(C)[C@H](C)[C@@H]1O[C@H]1[C@](C)(O)[C@H]1[C@@H](O)C[C@H]2[C@@H]3C[C@H](O[C@@H]4O[C@H](C)[C@@H](O)[C@H](O[C@@H]5O[C@H](C)[C@@H](O[C@@H]6O[C@H](CO)[C@@H](O)[C@H](O)[C@H]6O[C@@H]6O[C@H](C)[C@H](O)[C@H](O)[C@H]6O)[C@H](O)[C@H]5O[C@@H]5O[C@H](C)[C@@H](O)[C@H](O)[C@H]5O)[C@H]4O)[C@H]4C[C@@H](OS(=O)(=O)O)CC[C@]4(C)C3=CC[C@]12C`, in test [1], the result was inactive. For the same compound, in test [2], the pIC50 was 5.19.

In the case of `CC(C)=CC[C@H](O)[C@](C)(O)[C@H]1CC[C@H]2[C@@H]3C[C@H](O[C@@H]4O[C@H](C)[C@@H](O)[C@H](O[C@@H]5OC[C@@H](O[C@@H]6O[C@H](C)[C@@H](O)[C@H](O)[C@H]6O[C@@H]6O[C@H](C)[C@H](O)[C@H](O)[C@H]6O)[C@H](O)[C@H]5O[C@@H]5O[C@H](C)[C@@H](O)[C@H](O)[C@H]5O)[C@H]4O)[C@H]4C[C@@H](OS(=O)(=O)O)CC[C@]4(C)C3=CC[C@]12C`, the outcome in test [1] was inactive.

With `CC(=O)[C@H]1CC[C@H]2[C@@H]3C[C@H](O[C@@H]4O[C@H](C)[C@@H](O)[C@H](O[C@@H]5OC[C@@H](O[C@@H]6O[C@H](CO)[C@H](O)[C@H](O)[C@H]6O[C@@H]6O[C@H](C)[C@H](O)[C@H](O)[C@H]6O)[C@H](O)[C@H]5O[C@@H]5O[C@H](C)[C@@H](O)[C@H](O)[C@H]5O)[C@H]4O)[C@H]4C[C@@H](OS(=O)(=O)O)CC[C@]4(C)C3=CC[C@]12C`, in test [1], the result was inactive. Also, the negative-log IC50 (pIC50) in test [2] was 5.00 to 5.90.

In general, pIC50 refers to −log10 of the IC50, conventionally taken in molar units. For orientation: inhibition means the relative decrease from the control value, in per cent.
